{"source": "paper PMC7327769", "about": "(Asian Journal of Pharmaceutical Sciences, 2019)", "key": {"[1]": {"assay": "Solubility testing of saquinavir in oils, surfactants, and co-surfactants", "assay_type": "physicochemical", "settings": "20 °C, 24 h", "procedure,_shortened": "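Excess test compound added to each neat excipient and stirred magnetically. Content quantified by HPLC with UV detection at 240 nm (retention 3.8 min). Expressed as mg/g, mean ± standard deviation.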"}, "[2]": {"settings": "after oral administration to HIV-infected patients; cited from earlier work"}}}
{"smiles": "CC(C)(C)NC(=O)[C@@H]1C[C@@H]2CCCC[C@@H]2CN1C[C@@H](O)[C@H](Cc1ccccc1)NC(=O)[C@H](CC(N)=O)NC(=O)c1ccc2ccccc2n1", "note": "[saquinavir, Saquinavir]", "values": [{"measurement": "Solubility of saquinavir", "setting": "[1]; in Capryol 90 (oil)", "result": "145 ± 12.6", "unit": "mg/g"}, {"measurement": "Solubility of saquinavir", "setting": "[1]; in Cremophor® EL (surfactant)", "result": "55 ± 5.0", "unit": "mg/g"}, {"measurement": "Solubility of saquinavir", "setting": "[1]; in Labrafac® CM10 (oil)", "result": "57 ± 4.2", "unit": "mg/g"}, {"measurement": "Solubility of saquinavir", "setting": "[1]; in Labrasol® (surfactant)", "result": "105 ± 5.0", "unit": "mg/g"}, {"measurement": "Solubility of saquinavir", "setting": "[1]; in PEG 400 (co-surfactant)", "result": "40 ± 3.4", "unit": "mg/g"}, {"measurement": "Solubility of saquinavir", "setting": "[1]; in Propylene glycol (co-surfactant)", "result": "228 ± 19.5", "unit": "mg/g"}, {"measurement": "Solubility of saquinavir", "setting": "[1]; in Transcutol® HP (co-surfactant)", "result": "158 ± 17.8", "unit": "mg/g"}, {"measurement": "Solubility of saquinavir", "setting": "[1]; in Triglyceride (oil)", "result": "1.9 ± 0.4", "unit": "mg/g"}, {"measurement": "Solubility of saquinavir", "setting": "[1]; in Tween® 80 (surfactant)", "result": "37 ± 4.3", "unit": "mg/g"}, {"measurement": "Solubility of saquinavir", "setting": "[1]; in Water (aqueous phase)", "result": "2.2 ± 0.3", "unit": "mg/g"}, {"measurement": "time of the highest saquinavir concentration in plasma", "setting": "[2]", "result": "2 to 4", "unit": "h"}]}
